From publication PMC6690187 (Cancer chemotherapy and pharmacology, 2012)

Assays:
[1] = system: xenograft models of glioma (SF295), lung (H522), breast (MDA-MB-435), ovarian (OVCAR-3) cancers; conditions: SF295, H522, MDA-MB-435, OVCAR-3 xenografts; cited from earlier work
[2] = Urinary and fecal excretion, higher dose in CD-1 mice; format: in vivo; conditions: 40 mg/kg i.v.
NCI60 = conditions: read-out: average GI50; NCI60 screening, cytotoxic activity; cited from earlier work
[3] = Preliminary pharmacokinetics; format: in vivo, female Sprague-Dawley rats; conditions: rats, oral 2.5 vs 5 mg/kg; exception intestine
Summary of the method: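 Female Sprague-Dawley rats received oral doses of 2.5 or 5 mg/kg in (PEG400/EtOH/Tween 80 = 6:3:1)/D5W = 1:2, either as a single dose or once daily for 5 days. Plasma was sampled at 1, 6 and 12 h. Lungs, liver, kidneys, small intestine and small-intestine contents were collected at 12 h on days 1 and 5. Tissues were homogenized in PBS, extracted with acetonitrile and analysed by HPLC.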

[4] = in vitro assays and xenograft studies; cited from earlier work
[5] = Pharmacokinetic and tissue distribution studies in CD-1 mice; format: in vivo, female CD-1 mice
[6] = S9 metabolism, rat hepatic S9 fractions; format: in vitro ADME; conditions: rat S9 1 mg/ml, 10 μM, within an hour of incubation, 37°C
[7] = S9 metabolism, mouse hepatic S9 fractions; format: in vitro ADME; conditions: mouse S9 1 mg/ml, 10 μM, within an hour of incubation, 37°C
[8] = Urinary and fecal excretion after i.v. injection; format: in vivo, mice; conditions: i.v. injection 20 mg/kg, first 48 h, parent compound
Summary of the method: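 Female nude mice dosed i.v. (20 mg/kg, solution formulation) were housed in metabolic cages, and urine and feces were collected for up to 48 h. Containers and cages were rinsed twice with 0.9% saline. Urine and each wash were extracted directly, analysed separately and summed. Feces were homogenized in PBS (5 ml/g), extracted with acetonitrile and measured by HPLC. Results were expressed as % of dose.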

[9] = system: MDA-MB-435 breast cancer xenograft; conditions: oral doses 70-280 mg/kg and i.v. dose 10 mg/kg; cited from earlier work
[10] = S9 metabolism, human hepatic S9 fractions; format: in vitro ADME; conditions: human S9 1 mg/ml, 10 μM, within an hour of incubation, 37°C
mouse plasma proteins = assay: Binding to mouse plasma proteins; format: in vitro ADME; conditions: 37°C 1 h
Summary of the method: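 Test compound added to mouse plasma at 0.1, 1.0 and 10 μM and held at 37°C for 1 h; methanol replaced plasma in controls. Samples were centrifuged through 30 kDa ultrafiltration units at 2,000×g until dry. Filtrate (free, F) and unfiltered solution (total, T) were each measured in triplicate by HPLC-UV at 308 nm. Filter-bound amount (X) was included: % bound = [(T–F–X)/T] × 100.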

[11] = Stability of ML-970 in mouse plasma; format: in vitro ADME; conditions: for compound remaining intact: 4°C
Summary of the method: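 Mouse plasma was spiked with 1 or 10 μM test compound. Samples were held at 37°C in a water bath (sampled at 5, 10, 20, 30 and 60 min and at 2, 4 and 8 h), at 4°C (0.5–24 h) or at −80°C (1, 2 and 4 weeks). Each sample was extracted and measured by HPLC-UV at 308 nm. Remaining amount was expressed as % of the starting concentration versus time.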

six different cell lines = conditions: cited from earlier work
[12] = Pharmacokinetic studies in nude mice; format: in vivo, female athymic nude mice; conditions: for intact compound in plasma / time to highest plasma concentration: solution formulation
Summary of the method: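 Female athymic nude mice (~25 g) received a solution formulation (PEG400/EtOH/Tween 80/D5W) at 20 mg/kg i.v., 50 mg/kg i.p. or 100 mg/kg p.o. Others received a suspension (0.05% Tween 80/saline) at 15 mg/kg i.p. or 100 mg/kg p.o. Heparinized retro-orbital blood was taken from 5 min to 24 h (i.v.) or 10 min to 48 h, with ≥3 samples per time point. Plasma was extracted with acetonitrile and measured by HPLC-UV.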

[13] = CD-1 mice, PEG400/EtOH/Tween 80/D5W, i.v., 2.5 mg/kg, plasma
[14] = CD-1 mice, PEG400/EtOH/Tween 80/D5W, p.o., 2.5 mg/kg, plasma
[15] = CD-1 mice, PEG400/EtOH/Tween 80/D5W, p.o., 5 mg/kg, plasma
[16] = nude mice, 0.05% Tween 80/Saline, i.p., 15 mg/kg, plasma
[17] = nude mice, 0.05% Tween 80/Saline, p.o., 100 mg/kg, plasma
[18] = nude mice, PEG400/EtOH/Tween 80/D5W, i.p., 50 mg/kg, plasma
[19] = nude mice, PEG400/EtOH/Tween 80/D5W, i.v., 20 mg/kg, plasma
[20] = nude mice, PEG400/EtOH/Tween 80/D5W, p.o., 100 mg/kg, plasma

COc1cc2cc(C(=O)Nc3cc(N)c4ccccc4c3CCCl)[nH]c2c(OC)c1OC [ML-970]
antitumor effects in xenograft models [1]: significant antitumor effects in all of the models | compound excreted in urine ([2]; 48 h after treatment): about 1% | parental compound excreted in feces ([2]; first 8 h): less than 0.1% | GI50 (NCI60): 0.034 µM | tissue concentrations between two doses [3]: no significant difference | liver and bone marrow toxicity compared with other CC-1065 analogs [4]: decreased liver and bone marrow toxicity | AUC0~∞ [5, 13]: 1960 ng·h/mL | CL or CL/F [5, 13]: 1.27 mL/g/h | Cmax [5, 13]: 4340 ng/mL | MRT [5, 13]: 2.76 h | T1/2 [5, 13]: 0.31 h | Tmax [5, 13]: 0 h | Vss [5, 13]: 3.52 mL/g | F^oral ([5]; CD-1 mice, PEG400/EtOH/Tween 80/D5W, p.o., 2.5 mg/kg): 0.43 | AUC0~∞ [5, 14]: 850 ng·h/mL | CL or CL/F [5, 14]: 2.61 mL/g/h | Cmax [5, 14]: 550 ng/mL | MRT [5, 14]: 8.28 h | T1/2 [5, 14]: 10.73 h | Tmax [5, 14]: 0.08 h | F^oral ([5]; CD-1 mice, PEG400/EtOH/Tween 80/D5W, p.o., 5 mg/kg): 0.44 | AUC0~∞ [5, 15]: 1730 ng·h/mL | CL or CL/F [5, 15]: 3.22 mL/g/h | Cmax [5, 15]: 990 ng/mL | MRT [5, 15]: 1.8 h | T1/2 [5, 15]: 2.97 h | Tmax [5, 15]: 0.5 h | tissue distribution ([5]; mice, i.v. 2.5 mg/kg and p.o. 2.5 mg/kg, levels stayed relatively high for at least 24 h): high levels of ML-970 in the liver, gallbladder, and small intestine | loss of parent compound with S9 enzymes [6]: no significant loss of the parent compound | loss of parent compound with S9 enzymes [7]: no significant loss of the parent compound | compound excreted in feces [8]: 1.14% | compound excreted in urine [8]: less than 0.5% | tumor growth [9]: inhibited tumor growth | weight loss (index for host toxicity) [9]: no weight loss | loss of parent compound with S9 enzymes [10]: no significant loss of the parent compound | binding to plasma proteins (mouse plasma proteins; 0.1 μM): 87.57% | binding to plasma proteins (mouse plasma proteins; 1.0 μM): 89.31% | binding to plasma proteins (mouse plasma proteins; 10.0 μM): 90.89% | compound remaining intact ([11]; 24-h storage (summary)): approximately 90% | compound remaining intact ([11]; 24 h, 1 μM): 88.6% | compound remaining intact ([11]; 24 h, 10 μM): 92.4% | compound remaining ([11]; 37°C, 8-h incubation, both 1 and 10 μM (summary)): approximately 70% | compound remaining ([11]; 37°C, 8 h, 1 μM): 70.9% | compound remaining ([11]; 37°C, 8 h, 10 μM): 70.2% | compound remaining ([11]; −80°C, 4 weeks, 1 μM): 87.5% | compound remaining ([11]; −80°C, 4 weeks, 10 μM): 89.8% | degradation on storage ([11]; −80°C, a week of storage): no significant degradation | cell lines killed in hollow fiber assay (six different cell lines): efficiently killing six different cell lines | hollow fiber assay total score (six different cell lines): 54 points | toxicity observed in pharmacokinetic studies ([12]; doses from 10 to 100 mg/kg, soluble and suspension formulations): did not observe any toxicity | AUC0~∞ [12, 16]: 5350 ng·h/mL | CL or CL/F [12, 16]: 2.67 mL/g/h | Cmax [12, 16]: 1160 ng/mL | MRT [12, 16]: 6.21 h | T1/2 [12, 16]: 6.14 h | Tmax [12, 16]: 1 h | AUC0~∞ [12, 17]: 11520 ng·h/mL | CL or CL/F [12, 17]: 8.07 mL/g/h | Cmax [12, 17]: 1520 ng/mL | MRT [12, 17]: 8.1 h | T1/2 [12, 17]: 6.73 h | Tmax [12, 17]: 1 h | intact compound in plasma ([12]; nude mice, 8 h after i.v. 20 mg/kg): still detectable | intact compound in plasma ([12]; nude mice, 24 h after i.p. 50 mg/kg): could still be detected | intact compound in plasma ([12]; nude mice, 24 h after p.o. 100 mg/kg): could still be detected | AUC0~∞ [12, 18]: 42110 ng·h/mL | CL or CL/F [12, 18]: 1.19 mL/g/h | Cmax [12, 18]: 20390 ng/mL | MRT [12, 18]: 2.5 h | T1/2 [12, 18]: 4.58 h | Tmax [12, 18]: 0.17 h | AUC0~∞ [12, 19]: 14890 ng·h/mL | CL or CL/F [12, 19]: 1.35 mL/g/h | Cmax [12, 19]: 22350 ng/mL | MRT [12, 19]: 0.87 h | T1/2 [12, 19]: 0.78 h | Tmax [12, 19]: 0 h | Vss [12, 19]: 1.18 mL/g | F^oral ([12]; nude mice, PEG400/EtOH/Tween 80/D5W, p.o., 100 mg/kg): 0.53 | AUC0~∞ [12, 20]: 39630 ng·h/mL | CL or CL/F [12, 20]: 2.52 mL/g/h | Cmax [12, 20]: 18930 ng/mL | MRT [12, 20]: 2.82 h | T1/2 [12, 20]: 4.26 h | Tmax [12, 20]: 0.5 h | time to highest plasma concentration ([12]; nude mice, i.p. 50 mg/kg): 10 min | time to highest plasma concentration ([12]; nude mice, oral gavage 100 mg/kg): 30 min
